Measured values published in ChEMBL document CHEMBL4270633, “Discovery of novel vinyl sulfone derivatives as anti-tumor agents with microtubule polymerization inhibitory and vascular disrupting activities” (Eur J Med Chem, 2018).
Calls of active or inactive are those of the source. The rule behind the calls is not given here.

Legend:
K562 [1] = assay: Cell cycle arrest in human K562 cells assessed as accumulation at S phase at 0.005 uM after 48 hrs by propidium iodide staining based flow cytometry (reference value: 49.41%); type: functional
A549 = assay: Antiproliferative activity against human A549 cells after 72 hrs by MTT assay; type: functional, cell-based; conditions: A549, 72 h
Procedure, shortened: (§1)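 Cells seeded and held 24 h at 37 °C, 5% CO2, then exposed to a concentration series in medium with 0.1% DMSO for 72 h. MTT (5 mg/mL in PBS) added for 4 h and OD read at 490 nm. IC50 taken from dose-response curves; mean ± SD of at least three independent experiments.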

K562 [2] = assay: Antiproliferative activity against human K562 cells after 72 hrs by MTT assay; type: functional, cell-based; conditions: K562, 72 h; procedure, shortened: as §1
K562 [3] = assay: Cell cycle arrest in human K562 cells assessed as accumulation at S phase at 0.02 uM after 48 hrs by propidium iodide staining based flow cytometry (reference value: 49.41%); type: functional
HepG2 = assay: Antiproliferative activity against human HepG2 cells after 72 hrs by MTT assay; type: functional, cell-based; conditions: HepG2, 72 h; procedure, shortened: as §1
K562 [4] = assay: Disruption of microtubule network in human K562 cells at 0.005 to 0.02 uM after 24 hrs by DAPI staining based immunofluorescent microscopic method; type: cell-based
Procedure, shortened: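 K562 cells exposed for 24 h to 0.1% DMSO vehicle or to 0.05, 0.10, 0.20 µM or 0.005, 0.010, 0.020 µM. Fixed in 4% paraformaldehyde, blocked with goat serum 20 min at room temperature, then anti-α-tubulin antibody 2 h at 37 °C. Fluorescent antibody staining, DAPI nuclear counterstain, fluorescence microscopy.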

K562 [5] = assay: Cell cycle arrest in human K562 cells assessed as accumulation at S phase at 0.01 uM after 48 hrs by propidium iodide staining based flow cytometry (reference value: 49.41%); type: functional
K562 [6] = assay: Induction of apoptosis in human K562 cells after 48 hrs by Annexin V-FITC/propidium iodide staining based flow cytometry; type: functional, cell-based
Procedure, shortened: (§2)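 K562 cells treated 48 h at 0, 0.05, 0.1, 0.2 µM or 0, 0.005, 0.010, 0.020 µM. Washed in PBS, resuspended in Annexin V binding buffer and stained 15 min in the dark. Early plus late apoptotic fractions quantified by flow-cytometric quadrant analysis.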

K562 [7] = assay: Induction of apoptosis in human K562 cells at 0.005 uM after 48 hrs by Annexin V-FITC/propidium iodide staining based flow cytometry (reference value: 1.46%); type: functional; procedure, shortened: as §2
HUVEC = assay: Antivascular activity against HUVEC assessed as reduction in wound closure after 24 hrs by phase contrast microscopic method; type: functional, cell-based; conditions: Homo sapiens
Procedure, shortened: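 Scratch wounds made with a sterile 200 µL pipette tip, then treated at 0.05, 0.10, 0.20 µM or 0.005, 0.010, 0.020 µM. Phase-contrast images taken at 0 h and 24 h after treatment.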

H22 [8] = assay: Antitumor activity against mouse H22 cells implanted in ICR mouse assessed as tumor growth inhibition at 15 mg/kg, iv administered once daily for 21 consecutive days relative to control; type: functional; conditions: read-out: TGI
Procedure, shortened: (§3)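 Male ICR mice, five weeks old, inoculated s.c. in the right flank with 1 × 10^6 H22 cells. After one day, randomized into groups of six. Given i.v. 15 or 30 mg/kg daily for 21 days in 10% DMF/2% Tween 80/88% saline, or 8 mg/kg every 2 days; vehicle control given i.v. Tumors excised and weighed; inhibition (%) = (1 − treated/control mean tumor weight) × 100.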

K562 [9] = assay: Antiproliferative activity against human K562 cells at 1 uM after 72 hrs by MTT assay; type: functional, cell-based
K562 [10] = assay: Cell cycle arrest in human K562 cells assessed as accumulation at G1 phase at 0.005 uM after 48 hrs by propidium iodide staining based flow cytometry (reference value: 41.08%); type: functional
[11] = Inhibition of porcine brain tubulin polymerization after 30 mins by spectrophotometric method; design: species or system Sus scrofa
Procedure, shortened: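 Purified tubulin (2 mg/mL) in PEM buffer (80 mM PIPES pH 6.9, 0.5 mM EGTA, 2 mM MgCl2, 15% glycerol), preincubated on ice with compound or DMSO vehicle, then GTP added. Absorbance at 340 nm followed at 37 °C for 30 min. IC50 derived from area under the polymerization curve.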

K562 [12] = assay: Induction of apoptosis in human K562 cells at 0.01 uM after 48 hrs by Annexin V-FITC/propidium iodide staining based flow cytometry (reference value: 1.46%)
K562 [13] = assay: Cell cycle arrest in human K562 cells assessed as accumulation at G2 phase at 0.02 uM after 48 hrs by propidium iodide staining based flow cytometry (reference value: 9.51%); type: functional
K562 [14] = assay: Cell cycle arrest in human K562 cells assessed as accumulation at G2 phase at 0.01 uM after 48 hrs by propidium iodide staining based flow cytometry (reference value: 9.51%); type: functional
K562 [15] = assay: Cell cycle arrest in human K562 cells assessed as accumulation at G2 phase at 0.005 uM after 48 hrs by propidium iodide staining based flow cytometry (reference value: 9.51%); type: functional
H22 [16] = assay: Antitumor activity against mouse H22 cells implanted in ICR mouse assessed as tumor growth inhibition at 30 mg/kg, iv administered once daily for 21 consecutive days relative to control; type: functional; conditions: read-out: TGI; procedure, shortened: as §3
K562 [17] = assay: Cell cycle arrest in human K562 cells assessed as accumulation at G1 phase at 0.01 uM after 48 hrs by propidium iodide staining based flow cytometry (reference value: 41.08%); type: functional
K562 [18] = assay: Cell cycle arrest in human K562 cells assessed as accumulation at G1 phase at 0.02 uM after 48 hrs by propidium iodide staining based flow cytometry (reference value: 41.08%); type: functional
K562 [19] = assay: Induction of apoptosis in human K562 cells at 0.02 uM after 48 hrs by Annexin V-FITC/propidium iodide staining based flow cytometry (reference value: 1.46%); type: functional; procedure, shortened: as §2

Compound `COc1ccc(/C=C\c2cc(OC)c(OC)c(OC)c2)cc1O` [COMBRETASTATIN A4] has an Activity (K562 [1]) of 40.02%, an IC50 (A549) of 0.037 µM and an IC50 (K562 [2]) of 0.021 µM. For the same compound, the Activity (K562 [3]) was 18.54%, the IC50 (HepG2) was 0.012 µM and the Activity (K562 [4]) was “Active”. For the same compound, the Activity (K562 [5]) was 16.25%, the Activity (K562 [6]) was “Dose-dependent effect” and the Activity (K562 [7]) was 25.28%. For the same compound, the Activity (HUVEC) was “Dose-dependent effect”, the inhibition in vivo at 15 mg/kg (H22 [8]) was 45% and the Activity (K562 [9]) was “Active”. It also gave an Activity (K562 [10]) of 46.14%, an IC50 [11] of 2.17 µM and an Activity (K562 [12]) of 53.05%. It also gave an Activity (K562 [13]) of 24.95%, an Activity (K562 [14]) of 22.59% and an Activity (K562 [15]) of 13.84%. The inhibition in vivo at 30 mg/kg (H22 [16]) was 56.7%, the Activity (K562 [17]) was 61.16% and the Activity (K562 [18]) was 56.51%. For the same compound, the Activity (K562 [19]) was 63.05%.
